Assay results taken from publication PMC7210785 (Cancer cell, 2019).

Biological target: T1, RNF2 (Homo sapiens, UniProt Q99496)
T1 sequence (Q99496 2-336): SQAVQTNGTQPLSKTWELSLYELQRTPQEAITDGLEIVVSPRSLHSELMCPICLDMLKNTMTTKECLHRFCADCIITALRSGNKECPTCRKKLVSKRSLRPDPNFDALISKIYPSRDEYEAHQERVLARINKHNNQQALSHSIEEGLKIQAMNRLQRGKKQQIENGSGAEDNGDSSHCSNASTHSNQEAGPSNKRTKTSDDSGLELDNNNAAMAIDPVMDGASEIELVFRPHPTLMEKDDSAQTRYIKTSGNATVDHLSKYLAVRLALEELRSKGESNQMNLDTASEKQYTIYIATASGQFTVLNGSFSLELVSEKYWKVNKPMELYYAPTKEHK
Type: cell-based
In short: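 RNF2-PRC1 complex immunoprecipitated from PC3 cells, washed, then preincubated with test compound for 30 min at 4 °C. Products run on SDS-PAGE and immunoblotted with anti-H2A. In cells, histones acid-extracted (0.4N H2SO4) from nuclear extracts and probed for H2A/H2AUb.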

- IC50: ~0.47 µM
Substance: GW-516 [compound 4]
